From PubChem BioAssay
SIRT5 inh: sirtuin-5 (human) deacylase inhibition; Q9NXA8; Purified SirT5, succinyl-peptide AMC, trypsin-coupled fluorescence; inhibition, % at 15 µM; hit rate 1.1% among 330,000; AID 652115; in the data active means inhibition above about 15%; inconclusive means no clear call, values can overlap the other calls
Target sequence (Q9NXA8 whole entry, looked up): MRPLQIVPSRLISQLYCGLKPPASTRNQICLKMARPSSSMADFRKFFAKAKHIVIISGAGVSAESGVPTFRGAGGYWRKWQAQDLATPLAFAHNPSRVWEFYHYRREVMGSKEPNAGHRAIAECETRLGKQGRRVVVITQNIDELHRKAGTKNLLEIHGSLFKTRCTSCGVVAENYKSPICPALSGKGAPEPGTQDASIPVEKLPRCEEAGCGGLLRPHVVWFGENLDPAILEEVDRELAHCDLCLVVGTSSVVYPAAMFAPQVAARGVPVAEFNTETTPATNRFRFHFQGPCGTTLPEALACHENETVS
Statin myotox sup: suppression of simvastatin myotoxicity; C2C12 myotubes + simvastatin, ATP luminescence, 48 h; scaled: DMSO 0, geranylgeraniol control 100; rescue of ATP level, % at 7.49 µM; hit rate 0.78% among 330,000;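 active means mean ATP rescue above about 67%, or every replicate alone reaching that limit, limit read from the data, passing the limit was not always enough; inconclusive means no clear call, values can overlap the other calls; inactive means mean under the limit and some replicate under it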;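 further: myotubes were challenged with 10 µM simvastatin during compound exposure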
PGC1a acetyl inh: lowers PGC1a acetylation signal in U2OS cells; AlphaScreen anti-acetyl-lysine; with virally co-expressed GCN5 acetyltransferase; inhibition, % at 15.6 µM; hit rate 0.17% among 350,000; AID 651687;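 active means every replicate shows inhibition of at least 40%; inconclusive means mean inhibition at least 40% but some replicate below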
DENV2 CPE rescue: protects cells from dengue virus 2 cytopathic effect. hit rate 1.7% among 350,000. DENV2-infected cells, cytopathic effect rescue, plate reader. CPE inhibition, % at 9.99 µM; in the data active means CPE inhibition above about 20%, passing the limit was not always enough; inconclusive means no clear call, values can overlap the other calls; tested in BHK-21 cells
S100A4 MyoIIA: S100A4-myosin IIA interaction inhibition. inhibition, % at 10.7 µM. P26447. hit rate 0.14% among 360,000. AID 652163. S100A4/TAMRA-MyoIIA peptide fluorescence polarization;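 active means mean inhibition of at least 70% across replicates, with every replicate also reaching that level; inconclusive means mean inhibition reaches 70% but some replicates fall short; inactive means mean inhibition below 70%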
Target sequence (P26447 whole entry, looked up): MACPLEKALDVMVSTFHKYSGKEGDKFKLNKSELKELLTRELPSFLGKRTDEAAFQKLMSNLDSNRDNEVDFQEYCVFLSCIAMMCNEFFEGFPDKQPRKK
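Material: human S100A4 monomer with TAMRA-labelled myosin IIA peptide; buffer or medium: HEPES pH 7.2 with CaCl2, KCl, NaCl, DTT, Triton; compound dosing: one concentration per compound; schedule: 5 min incubation before reading; benchmarks: neutral control DMSO, positive control TFP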
Numbers stand for hits; n = inactive; u = inconclusive; x = no result shown. Shown are actives, neighbours in structure and some others; about 2.9% of the full set was active somewhere.

SMILES | SIRT5 inh | Statin myotox sup | PGC1a acetyl inh | DENV2 CPE rescue | S100A4 MyoIIA
CC(C)NC(=O)NCC[C@@H]1CC[C@@H](NC(=O)Nc2ccccc2)[C@H](CO)O1 | n | n | n | n | x
C[C@@H]1CCCCO[C@H](CN(C)CC2CCCCC2)[C@@H](C)CN([C@H](C)CO)C(=O)c2cc(NS(=O)(=O)c3ccccc3)ccc2O1 | n | u | n | 27.6 | n
CC(C)NC(=O)Nc1ccc2c(c1)C(=O)N([C@H](C)CO)C[C@H](C)[C@H](CN(C)Cc1ccncc1)OCCCC[C@@H](C)O2 | n | x | n | n | n
Cc1ccc(S(=O)(=O)N(C)C[C@H]2Oc3ccc(NC(=O)CCCN(C)C)cc3CC(=O)N([C@H](C)CO)C[C@@H]2C)cc1 | n | n | n | n | n
COc1ccc2c3c([nH]c2c1)[C@@H](CO)N(C(=O)CC1CC1)CC31CN(C(=O)CC2CC2)C1 | x | x | n | n | n
O=C(c1ccc(CNc2c(N3CCCC3)c(=O)c2=O)cc1)N1CCN(C2CCCCC2)CC1 | n | n | n | 78 | n
Cn1c(=O)c2cc(S(=O)(=O)NC(C(=O)Nc3cccnc3)c3ccccc3)ccc2n(C)c1=O (centres undefined) | x | n | n | n | n
COc1ccc(NC(=O)Nc2ccc3c(c2)C(=O)N([C@H](C)CO)C[C@H](C)[C@@H](CN(C)Cc2ccccc2)O3)cc1 | n | n | n | 43 | n
COc1ccc(C(NC(=O)c2c(F)c(F)c(F)c(F)c2F)c2ccccc2)cc1 (centres undefined) | n | n | 85 | n | n
O=S(=O)(N[C@H]1CC[C@H](CCn2cc(-c3cccc(F)c3)nn2)O[C@H]1CO)c1ccc(F)cc1 | 25 | n | n | n | n
CN(C)c1ccc(-c2cc3ccccc3c(=O)o2)cc1 | x | n | x | 114 | n
O=C(NN1C(=O)/C(=C/C=C/c2ccco2)SC1=S)c1ccncc1 | 43 | x | n | n | n
C[C@@H]1CN([C@H](C)CO)C(=O)Cc2cc(NC(=O)CCC(F)(F)F)ccc2O[C@H]1CN(C)S(=O)(=O)c1ccc(F)cc1 | x | n | n | n | n
Cc1cc(C)n(/C(=C\N(C)C)C(=O)c2cccc([N+](=O)[O-])c2)n1 | n | n | x | n | n
O=S(=O)(c1cccs1)N1CCCCN2[C@@H](CO)[C@H](c3ccc(Br)cc3)[C@@H]2C1 | n | n | n | 33 | n
COc1ccc(-c2ccc([C@H]3[C@H]4CN(C(=O)C5CCC5)CC(=O)N4[C@H]3CO)cc2)cc1 | n | x | n | n | n
COc1ccc(C)cc1N(CC(=O)Nc1ccc2c(c1)OCCO2)S(C)(=O)=O | n | x | x | n | n
Cc1nc(CSc2ccc(Cl)cc2)cc(N2CC(C)OC(C)C2)n1 (centres undefined) | n | 107 | n | n | n
CCCNC(=O)Nc1ccc2c(c1)C(=O)N(C)C[C@@H](OC)[C@@H](C)CN(Cc1ccccc1)[C@@H](C)CO2 | x | n | n | x | x
COc1ccccc1N1CCN(C2CCCN(C(=O)c3ccoc3C)C2)CC1 (centres undefined) | n | n | n | n | n
O=C(c1cccnc1)N1CC(=O)N2[C@H](C1)[C@@H](c1ccc(-c3ccccc3F)cc1)[C@@H]2CO | n | x | n | 35 | n
COc1cccc(CNc2nc3cc(-c4ccccc4)sc3c(=O)n2C)c1OC | n | n | x | n | n
COc1cccc(C#Cc2ccc([C@@H]3[C@@H](C#N)N(C(=O)C4CC4)[C@H]3CO)cc2)c1 | n | n | n | 26 | n
CCC(=O)Nc1ccc2c(c1)C(=O)N(C)C[C@H](OC)[C@@H](C)CN(C(=O)CN(C)C)[C@@H](C)CO2 | n | x | n | n | n
C[C@@H]1CN([C@@H](C)CO)C(=O)c2cc(C#Cc3ccccc3F)cnc2O[C@H]1CN(C)S(=O)(=O)c1ccccc1F | n | u | n | 35 | n
N=C1/C(=C/c2ccc(Br)o2)C(=O)N=C2SC(CC(=O)N3CCCC3)=NN12 | 25.6 | n | n | n | n
COCC(=O)N1C[C@@H](C)[C@H](OC)CN(C)C(=O)c2ccc(NS(C)(=O)=O)cc2OC[C@H]1C | n | n | n | n | n
COc1ccc(NC(=O)N2CCCCN3[C@H](CO)[C@@H](c4ccc(-c5ccccc5F)cc4)[C@@H]3C2)cc1 | 18 | n | n | n | n
O=C(c1cnccn1)N1CC(=O)N2[C@H](CO)[C@@H](c3ccc(C4=CCCCC4)cc3)[C@@H]2C1 | 28 | x | n | n | n
COc1ccc(NC(=O)Nc2ccc3c(c2)C(=O)N([C@H](C)CO)C[C@H](C)[C@H](CN(C)Cc2ccccc2)O3)cc1 | n | n | n | n | n
